Assays:
[1] = Cytotoxicity against mouse Hepa lclc7 cells; format: cell-based
Method in brief: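 Hepa 1c1c7 murine hepatoma cells (ATCC CRL-2026) were tested in the QR induction assay format. IC50 is the concentration inhibiting cell growth by 50%.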

Hepa lclc7 = assay: Induction of mouse quinone reductase in mouse Hepa lclc7 cells assessed as concentration required to double enzyme activity; format: cell-based
Method in brief: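 Quinone reductase induction assay in Hepa 1c1c7 murine hepatoma cells (ATCC CRL-2026), with isoliquiritigenin as the positive control. CD is the concentration needed to double QR activity.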

[2] = Chemoprevention index, ratio of IC50 for mouse Hepa lclc7 cells to activity against mouse quinone reductase; format: functional
Method in brief: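 Chemoprevention index is calculated as IC50 divided by CD. IC50 is the concentration giving 50% growth inhibition of Hepa 1c1c7 cells. CD is the concentration doubling quinone reductase activity in the same cells. Isoliquiritigenin is the positive control.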

[3] = Cytotoxicity against mouse Hepa lclc7 cells at 20 ug/mL; format: cell-based

Cc1c(O)cc2c(c1O)C(=O)c1ccccc1C2=O [Rubiadin]
IC50 [1]: > 74 µM
Activity (Hepa lclc7): 8.1 µM
Ratio [2]: >9

O=C(/C=C/c1ccc(O)cc1)c1ccc(O)cc1O [ISOLIQUIRITIGENIN]
IC50 [1]: 39 µM
Activity (Hepa lclc7): 4.3 µM
Ratio [2]: 9.2

Cc1c(O)cc2c(c1O)C(=O)c1ccc(O)cc1C2=O
IC50 [1]: 47 µM
Activity (Hepa lclc7): 0.56 µM
Ratio [2]: 85

O=C1c2ccccc2C(=O)c2c1ccc(O)c2O [ATHRAQUINONES A]
IC50 [1]: 62 µM
Activity (Hepa lclc7): 12 µM
Ratio [2]: 5.1

O=C1c2ccccc2C(=O)c2cc(CO)c(O)cc21
IC50 [1]: > 78 µM
Activity (Hepa lclc7): 0.94 µM
Ratio [2]: >83

COc1c(O)cc2c(c1O)C(=O)c1ccc(O)cc1C2=O
Activity (Hepa lclc7): 0.009 µM
Activity [3]: Non-toxic
